ChEMBL document CHEMBL5053559, “Photoaffinity-Based Chemical Proteomics Reveals 7-Oxocallitrisic Acid Targets CPT1A to Trigger Lipogenesis Inhibition” (ACS Med Chem Lett, 2021)
Activity calls are given as the source filed them. The calls are words filed in the database; no cut-off is given here.

Legend:
AML12 [1] = experiment: Cytotoxicity against mouse AML12 cells assessed as cell viability at 20 uM measured after 24 hrs by MTT assay; format: cell-based; conditions: aml12, 24 h
AML12 [2] = experiment: Cytotoxicity against mouse AML12 cells assessed as cell viability at 5 uM measured after 24 hrs by MTT assay; format: cell-based; conditions: aml12, 24 h
AML12 [3] = experiment: Inhibition of oleic acid-induced lipid accumulation in mouse AML12 cells at 40 uM preincubated with oleic acid for 24 hrs followed by addition of compounds and measured after 24 hrs by Oil red O staining based microscopic assay; format: functional, cell-based
Outline: (§1)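 Normal mouse liver AML12 cells loaded with 0.15 mM oleic acid in BSA to induce lipid droplets, then given compound for 24 h. DMSO vehicle as control. Stained with Oil Red O and quantified by image analysis. Mean ± SEM, n = 3.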

AML12 [4] = experiment: Inhibition of oleic acid-induced lipid accumulation in mouse AML12 cells with Si-RNA-induced ECHS1 knockdown; format: functional, cell-based
AML12 [5] = experiment: Activation of CPT1A in mouse AML12 cells assessed as inhibition of oleic acid-induced lipid accumulation using L-carnitine and palmitoyl CoA as substrates pretreated with ETO for 6 hrs followed by addition of compound at 20 uM measured after 48 hrs by […] reagent based enzymatic assay; format: cell-based
Outline: (§2)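 Lysates of AML12 cells grown in medium with 0.15 mM oleic acid. Cells pretreated 6 h with ETO or with DMSO, then exposed to compound for 24 h (legend says 48 h). Lysis by sonication in 0.5 M Tris, 0.15 M KCl and protease inhibitors. Protein measured by Bradford. Activity expressed as nmol CoA-SH released per min per mg protein. Mean ± SEM, n = 3.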

AML12 [6] = experiment: Inhibition of oleic acid-induced lipid accumulation in mouse AML12 cells assessed as increased expression of CPT1A preincubated with ETO at 40 uM measured after 24 hrs by Oil red O staining based microscopic assay; format: functional, cell-based
Outline: (§3)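 AML12 cells either transfected with siRNA against CPT1A or pretreated with 20 μM etomoxir, with negative-control comparison. Cells then loaded with oleic acid and exposed to compound at 40 μM for 24 h. Lipid read by Oil Red O staining with image quantification. Mean ± SEM, n = 3.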

AML12 [7] = experiment: Activation of CPT1A in mouse AML12 cells assessed as inhibition of oleic acid-induced lipid accumulation using L-carnitine and palmitoyl CoA as substrates pretreated with ETO for 6 hrs followed by addition of compound at 40 uM measured after 48 hrs by […] reagent based enzymatic assay; format: cell-based; outline: as §2
AML12 [8] = experiment: Cytotoxicity against mouse AML12 cells assessed as cell viability at 40 uM measured after 24 hrs by MTT assay; format: cell-based; conditions: aml12, 24 h
AML12 [9] = experiment: Inhibition of oleic acid-induced lipid accumulation in mouse AML12 cells with Si-RNA-induced ACSL1 knockdown; format: functional, cell-based
AML12 [10] = experiment: Cytotoxicity against mouse AML12 cells assessed as cell viability at 10 uM measured after 24 hrs by MTT assay; format: cell-based; conditions: aml12, 24 h
AML12 [11] = experiment: Inhibition of oleic acid-induced lipid accumulation in mouse AML12 cells with Si-RNA-induced FADS3 knockdown; format: functional, cell-based
AML12 [12] = experiment: Activation of CPT1A in mouse AML12 cells assessed as inhibition of oleic acid-induced lipid accumulation using L-carnitine and palmitoyl CoA as substrates at 40 uM measured after 48 hrs by […] reagent based enzymatic assay relative to control; format: cell-based; conditions: filed as activator; outline: as §2
AML12 [13] = experiment: Inhibition of oleic acid-induced lipid accumulation in mouse AML12 cells at 20 uM preincubated with oleic acid for 24 hrs followed by addition of compounds and measured after 24 hrs by Oil red O staining based microscopic assay; format: functional, cell-based; outline: as §1
AML12 [14] = experiment: Activation of CPT1A in mouse AML12 cells assessed as inhibition of oleic acid-induced lipid accumulation using L-carnitine and palmitoyl CoA as substrates at 20 uM measured after 48 hrs by […] reagent based assay relative to control; format: cell-based; conditions: filed as activator; outline: as §2
AML12 [15] = experiment: Inhibition of oleic acid-induced lipid accumulation in mouse AML12 cells with siRNA-induced CPT1A knockdown at 40 uM measured after 24 hrs by Oil red O staining based microscopic assay; format: functional, cell-based; outline: as §3

CC(C)c1ccc2c(c1)C(=O)C[C@H]1[C@](C)(C(=O)O)CCC[C@]21C
Activity (AML12 [1]): Non-Toxic
Activity (AML12 [2]): Non-Toxic
inhibition (AML12 [3]): Active
inhibition (AML12 [4]): Active
Activity (AML12 [5]): inactive
inhibition (AML12 [6]): inactive
Activity (AML12 [7]): inactive
Activity (AML12 [8]): Non-Toxic
inhibition (AML12 [9]): Active
Activity (AML12 [10]): Non-Toxic
inhibition (AML12 [11]): Active
fold change (FC) (AML12 [12]): 1.6
inhibition (AML12 [13]): Active
fold change (FC) (AML12 [14]): 1.5
inhibition (AML12 [15]): inactive
